According to ChEMBL document CHEMBL4017487, “Design and Synthesis of γ- and δ-Lactam M1 Positive Allosteric Modulators (PAMs): Convulsion and Cholinergic Toxicity of an M1-Selective PAM with Weak Agonist Activity” (J Med Chem, 2017):

Legend:
Rattus norvegicus [1] = experiment: Unbound Cmax in rat plasma at 45 mg/kg, po administered as single dose; assay type: ADME, organism-based; settings: in vivo
[2] = biological target: T1, Muscarinic acetylcholine receptor M4 (Homo sapiens, UniProt P08173); experiment: Agonist activity at human muscarinic acetylcholine receptor M4 expressed in CHO cells assessed as increase in cAMP accumulation after 2 hrs by cAMP-Glo assay; assay type: cell-based
T1 sequence (P08173 whole entry): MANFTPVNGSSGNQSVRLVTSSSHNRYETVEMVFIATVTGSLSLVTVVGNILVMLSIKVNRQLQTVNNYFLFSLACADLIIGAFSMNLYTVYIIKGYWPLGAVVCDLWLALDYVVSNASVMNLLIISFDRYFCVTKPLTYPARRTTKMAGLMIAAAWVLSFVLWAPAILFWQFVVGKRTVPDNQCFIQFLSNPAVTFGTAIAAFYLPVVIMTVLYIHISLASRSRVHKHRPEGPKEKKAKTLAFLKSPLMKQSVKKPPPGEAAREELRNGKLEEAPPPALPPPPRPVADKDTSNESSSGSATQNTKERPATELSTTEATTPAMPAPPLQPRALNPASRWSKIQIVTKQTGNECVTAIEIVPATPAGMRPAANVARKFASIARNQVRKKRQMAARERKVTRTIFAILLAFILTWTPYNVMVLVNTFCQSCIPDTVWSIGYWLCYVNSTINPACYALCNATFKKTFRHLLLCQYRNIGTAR
Summary of the method: (§1)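 Recombinant functional human M2–M5 assays, each run in agonist and PAM modes at concentrations up to 10 μM.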

Mus musculus = experiment: In vivo agonist activity at muscarinic acetylcholine receptor M1 in C57BL/6 mouse assessed as increase in IP1 accumulation in striatum at 1 to 10 mg/kg, sc measured after 2 hrs; assay type: organism-based
Summary of the method: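 C57BL/6 mice dosed with compound or vehicle, then ex vivo striatal IP1 and free brain concentration (Cb,u) measured. Data points are individual mice.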

Rattus norvegicus [3] = experiment: Unbound AUC (0 to 24 hrs) in rat plasma at 1 mg/kg, po administered as single dose; assay type: ADME, organism-based; settings: in vivo
Summary of the method: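 Rats (3/sex/dose) dosed orally once, 1 or 5 mg/kg as a 0.5% methylcellulose suspension.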

Brain = experiment: Unbound brain concentration in scopolamine-induced memory impairment Wistar rat model at 1 mg/kg, sc measured after 1.25 hrs by LC-MS/MS analysis; assay type: ADME, organism-based; settings: in vivo
Canis familiaris [4] = experiment: Cholinergic toxicity in dog assessed as increased activity at 15 mg/kg, po administered as single dose using spray dried dispersion formulation after 1 hr; assay type: organism-based, Canis lupus familiaris; settings: in vivo
Summary of the method: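 Dog single oral dose escalation: 1/sex at 5 mg/kg for each formulation; 1 female at 15 mg/kg. Spray-dried dispersion: 23% drug loading with 0.5% methylcellulose and 100 mM citrate buffer. Clinical signs timed in approximate hours postdose; unbound plasma Cmax.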

Rattus norvegicus [5] = experiment: Toxicity in rat assessed as convulsions at 45 mg/kg, po administered as single dose after 1 to 6 hrs; assay type: organism-based; settings: in vivo
[6] = Ratio of AUC in rat brain to plasma at 2 mg/kg, po or 0.5 mg/kg, iv administered as single bolus dose; assay type: ADME, organism-based; settings: read-out: Ratio AUC
Summary of the method: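 Brain/plasma ratio computed from AUC of total drug in brain and total drug in plasma.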

Canis familiaris [7] = experiment: Toxicity in dog assessed as unbound Cmax in brain required to show convulsions at 15 mg/kg, po administered as single dose using spray dried dispersion formulation; assay type: organism-based, Canis lupus familiaris; settings: in vivo
[8] = biological target: T2, Muscarinic acetylcholine receptor M1 (Homo sapiens, UniProt P11229); experiment: Agonist activity at human muscarinic acetylcholine receptor M1 expressed in CHO cells assessed as increase in calcium mobilization at 13 uM incubated for 10 mins by Fluo-8-AM dye based FLIPR assay relative to control; assay type: cell-based; settings: read-out: %max
T2 sequence (P11229 whole entry): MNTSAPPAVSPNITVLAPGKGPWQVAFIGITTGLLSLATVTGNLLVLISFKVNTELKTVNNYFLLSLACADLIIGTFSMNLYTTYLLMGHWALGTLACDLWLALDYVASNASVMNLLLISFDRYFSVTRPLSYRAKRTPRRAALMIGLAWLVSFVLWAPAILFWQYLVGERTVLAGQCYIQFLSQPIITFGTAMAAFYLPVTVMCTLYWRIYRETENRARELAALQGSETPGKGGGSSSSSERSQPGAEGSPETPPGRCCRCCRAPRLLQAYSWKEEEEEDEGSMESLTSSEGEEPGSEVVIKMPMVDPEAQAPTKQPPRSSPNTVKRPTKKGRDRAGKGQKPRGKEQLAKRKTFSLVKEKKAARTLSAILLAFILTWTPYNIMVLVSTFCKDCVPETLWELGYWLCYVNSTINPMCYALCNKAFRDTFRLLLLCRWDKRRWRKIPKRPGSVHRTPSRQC

[9] = Unbound plasma concentration in dog at 0.5 mg/kg, po or 0.1 mg/kg, iv administered as single bolus dose; assay type: ADME, organism-based, Canis lupus familiaris
Summary of the method: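 Dog PK: IV bolus given as a solution, 0.1 mg/kg in 20% HPBCD; oral dose given as a suspension, 0.5 mg/kg in 0.5% methylcellulose. Fraction unbound in plasma determined.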

[10] = biological target: T3, Muscarinic acetylcholine receptor M5 (Homo sapiens, UniProt P08912); experiment: Agonist activity at human muscarinic acetylcholine receptor M5 expressed in CHO cells assessed as increase in calcium mobilization incubated for 10 mins by Fluo-8-AM dye based FLIPR assay; assay type: cell-based; summary of the method: as §1
T3 sequence (P08912 whole entry): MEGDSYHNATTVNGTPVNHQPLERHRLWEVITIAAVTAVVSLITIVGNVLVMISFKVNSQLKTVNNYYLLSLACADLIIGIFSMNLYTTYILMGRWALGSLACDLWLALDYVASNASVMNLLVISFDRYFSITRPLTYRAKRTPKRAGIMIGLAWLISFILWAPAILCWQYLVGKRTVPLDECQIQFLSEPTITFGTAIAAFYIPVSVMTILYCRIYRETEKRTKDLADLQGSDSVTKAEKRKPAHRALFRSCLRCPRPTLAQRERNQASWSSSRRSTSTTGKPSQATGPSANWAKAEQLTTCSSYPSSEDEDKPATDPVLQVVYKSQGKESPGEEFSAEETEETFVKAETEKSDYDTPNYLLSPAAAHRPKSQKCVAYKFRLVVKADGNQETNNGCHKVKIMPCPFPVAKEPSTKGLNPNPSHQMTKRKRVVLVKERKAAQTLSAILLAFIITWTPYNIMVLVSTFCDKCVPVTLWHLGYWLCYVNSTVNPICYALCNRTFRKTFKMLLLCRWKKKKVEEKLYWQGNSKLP

[11] = Ratio of unbound AUC in dog brain to plasma at 0.5 mg/kg, po or 0.1 mg/kg, iv administered as single bolus dose; assay type: ADME, organism-based, Canis lupus familiaris
Canis familiaris [12] = experiment: Toxicity in dog assessed as unbound Cmax in plasma required to show convulsions at 15 mg/kg, po administered as single dose using spray dried dispersion formulation; assay type: organism-based, Canis lupus familiaris; settings: in vivo
[13] = biological target: Muscarinic acetylcholine receptor M3 (Homo sapiens, UniProt P20309); experiment: Positive allosteric modulation of human muscarinic acetylcholine receptor M3 expressed in CHO cells assessed as increase in acetylcholine-induced calcium mobilization up to 10 uM preincubated for 10 mins followed by acetylcholine addition by Fluo-8-AM dye based FLIPR assay; assay type: cell-based; summary of the method: as §1
Muscarinic acetylcholine receptor M3, sequence (P20309 whole entry): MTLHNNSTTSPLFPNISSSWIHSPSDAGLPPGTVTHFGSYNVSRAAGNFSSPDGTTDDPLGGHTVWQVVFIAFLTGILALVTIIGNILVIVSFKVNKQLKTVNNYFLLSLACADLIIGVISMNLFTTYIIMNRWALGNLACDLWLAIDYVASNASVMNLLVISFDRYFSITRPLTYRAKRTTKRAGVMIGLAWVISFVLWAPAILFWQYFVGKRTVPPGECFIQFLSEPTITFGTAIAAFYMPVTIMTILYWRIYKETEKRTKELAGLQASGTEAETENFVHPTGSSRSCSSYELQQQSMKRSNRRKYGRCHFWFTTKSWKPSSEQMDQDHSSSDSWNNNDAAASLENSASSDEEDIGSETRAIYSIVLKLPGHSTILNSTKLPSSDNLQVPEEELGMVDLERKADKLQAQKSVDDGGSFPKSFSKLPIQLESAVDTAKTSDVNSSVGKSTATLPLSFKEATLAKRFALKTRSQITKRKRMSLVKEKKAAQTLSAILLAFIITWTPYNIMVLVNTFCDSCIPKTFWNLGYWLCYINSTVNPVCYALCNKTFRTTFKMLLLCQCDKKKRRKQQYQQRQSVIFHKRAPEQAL

[14] = Ratio of unbound AUC in rat brain to plasma at 2 mg/kg, po or 0.5 mg/kg, iv administered as single bolus dose; assay type: ADME, organism-based

Cc1cc2c(cc1Cc1ccc(-c3cocn3)cc1)C(=O)N([C@H]1CCOC[C@@H]1O)C2
fCmax (Rattus norvegicus [1]): 2.31 to 3.83 µM
EC50 [2]: > 10 µM
Activity (Mus musculus): Active
fAUC (Rattus norvegicus [3]): 1.048 µM·h
Drug uptake(free) (Brain): 13 nM
Activity (Canis familiaris [4]): Toxic
Activity (Rattus norvegicus [5]): Toxic
Kp [6]: 0.2
fCmax (Canis familiaris [7]): 320 nM
Emax at 13 µM [8]: 23%
fraction unbound [9]: 0.059
EC50 [10]: > 10 µM
Kp uu [11]: 0.3
fCmax (Canis familiaris [12]): 1070 nM
Activity [13]: Not Active
Kp uu [14]: 0.2
